According to ChEMBL document CHEMBL1123250, “Chloroalanyl antibiotic peptides: antagonism of their antimicrobial effects by L-alanine and L-alanyl peptides in gram-negative bacteria” (1986):

Key:
Escherichia coli = experiment: Compound was tested for enzyme activity against transaminase B; per mg protein
How it was run: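 Homogenates of E. coli JSR-0 taken 30 min after agent addition at ~100 Klett units (Davis-Mingioli medium with Met/Pro, Leu/Ile/Val, and in some cultures sucrose or L-Ala). Valine→α-ketoisovalerate transamination read in Tris-HCl pH 7.8 with pyridoxal phosphate and α-ketoglutarate at 37 °C. Timed aliquots derivatized with 2,4-dinitrophenylhydrazine; hydrazone read at 430 nm against a standard curve.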

[1] = target: Alanine racemase, biosynthetic (Escherichia coli K-12) (UniProt P0A6B4); experiment: Compound was tested for enzyme activity against alanine racemase; per mg protein
Chain of Alanine racemase, biosynthetic (Escherichia coli K-12) (P0A6B4 whole entry): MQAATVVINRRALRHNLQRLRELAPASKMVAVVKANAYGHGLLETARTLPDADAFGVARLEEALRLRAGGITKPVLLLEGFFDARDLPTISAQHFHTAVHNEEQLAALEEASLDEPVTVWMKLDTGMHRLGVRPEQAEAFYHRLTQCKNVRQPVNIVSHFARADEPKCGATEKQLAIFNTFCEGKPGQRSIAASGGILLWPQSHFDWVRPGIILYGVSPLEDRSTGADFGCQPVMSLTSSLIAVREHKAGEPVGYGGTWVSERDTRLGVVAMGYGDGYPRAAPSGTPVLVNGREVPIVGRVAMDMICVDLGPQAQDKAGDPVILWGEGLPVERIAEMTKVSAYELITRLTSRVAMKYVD
How it was run: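 E. coli JSR-0 grown at 37 °C in Davis-Mingioli medium with Met/Pro (50 µg/mL) and Leu/Ile/Val (100 µg/mL). Some cultures had 5% sucrose or 500 µg/mL L-Ala. Agent added at ~100 Klett units; cells harvested after 30 min, washed and sonicated. Racemase read D→L in the supernatant, coupled to L-alanine dehydrogenase (NADH, 340 nm): 10 mM D-Ala, 5 mM NAD+, CHES pH 9.0, 37 °C.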

specific activity (Escherichia coli): 0.0541 µmol/min/mg
specific activity [1]: 0.0176 µmol/min/mg
SMILES: O=C(N[C@H](CO)[C@H](O)c1ccc([N+](=O)[O-])cc1)C(Cl)Cl
